T cell modulator – T cell immune modulators affecting CD8 T cell-vesicle binding; 2C CD8+ T cell-vesicle binding, flow cytometry; active compounds read low; response (vesicle binding), % at 7 µM; 330,000 tested, 0.068% active; AID 2052;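 active = response, share of CD8 T cells binding vesicles, and their 90th percentile fluorescence all below set limits, cut at about 80% in these data, passing the limit was not always enough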;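 also: values below 100% mean blocked vesicle binding to the CD8+ T cells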
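Test system: purified 2C TCR transgenic mouse naive CD8+ T cells. Probe or stimulus: QL9-peptide-loaded Drosophila micro-vesicles bearing Ld, ICAM-1 and B7-1. Incubation: binding step 1.5 h, 37 °C, antibody labelling 20 min, ice. Measured by: flow cytometry of vesicle-bound cells.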
Rce1 inhib – yeast Ras-converting enzyme inhibition; Q03530; yeast membranes, quenched prenylated peptide cleavage fluorescence; calls only; 290,000 tested, 0.27% active; AID 2563;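 active = fall in fluorescence gain of 50% or more versus controls, with final raw signal at or below 3038400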;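 also: plate controls were neutral control wells for no effect and wells lacking membranes for full effect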
Target sequence (Q03530 whole entry, looked up): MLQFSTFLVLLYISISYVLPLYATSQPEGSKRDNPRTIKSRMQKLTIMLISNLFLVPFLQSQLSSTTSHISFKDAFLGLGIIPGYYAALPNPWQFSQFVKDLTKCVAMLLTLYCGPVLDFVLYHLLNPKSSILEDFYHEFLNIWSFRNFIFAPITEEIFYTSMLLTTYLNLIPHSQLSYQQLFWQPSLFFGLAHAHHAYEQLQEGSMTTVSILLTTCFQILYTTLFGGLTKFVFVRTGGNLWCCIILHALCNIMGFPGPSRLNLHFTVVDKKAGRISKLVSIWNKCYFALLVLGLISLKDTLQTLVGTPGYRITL
UCH37 DUB inh – inhibitors of human deubiquitinating enzyme UCH37; purified proteasome/UCH37, Ub-AMC cleavage fluorescence; 330,000 tested, 0.33% active; AID 588478; Q9Y5K5; inhibition, % (test concentration not listed);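 active = mean inhibition over replicate wells above about 20%, limit read from the data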;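 also: 0% = compound-free wells with enzyme and 100% = wells lacking proteasome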
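Material: human UCH37 enzyme supplied as purified proteasome complex. Measure: % inhibition of Ub-AMC cleavage fluorescence. Medium: pH 7.4 Tris-HCl (50 mM) with ovalbumin, ATP-MgCl2, DTT. Times: 30 min preincubation with enzyme, 25 min cleavage at room temperature. Detection: AMC fluorescence intensity at 355/460 nm.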
MEKK3 PB1 HTS – raises or lowers MEK5 binding to the human MEKK3 PB1 domain | 290,000 tested, 1.4% active | binding response (% of control), % at 10 µM | bead-based flow cytometry, Alexa488-MEK5 binding to MEKK3; actives lie on both sides; 0 = blocked by unlabeled MEK5, 100 = vehicle;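 active = binding response more than 3 SD above or below the average of its plate-row segment, actives on both sides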;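 also: Alexa488 bead fluorescence after subtracting the streptavidin-only scavenger bead signal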
MEKK2 WT-MEK5 – raises or lowers MEK5 binding to wildtype human MEKK2 PB1 domain | binding response (% of control), % at 10 µM | bead flow cytometry, Alexa488-MEK5 binding to MEKK2 WT; actives lie on both sides | 290,000 tested, 1.1% active; in the data active = binding response below about 67% or above about 130%
MEKK2 mut-MEK5 – signal of MEK5 binding to mutant human MEKK2 PB1 domain; bead flow cytometry, Alexa488-MEK5 binding to MEKK2 mutant; percent response, % at 10 µM; 290,000 tested, 0.35% active; AID 1530; in the data active = percent response above about 24%, passing the limit was not always enough
MEKK2wt confirm – raises or lowers MEK5 binding to wildtype human MEKK2, retest. shares compounds with MEKK3 PB1 HTS. bead flow cytometry, Alexa488-MEK5 binding to MEKK2 WT; actives lie on both sides. 5,900 tested, 2.4% active. binding response (% of control), % at 10 µM; in the data active = binding response below about 16% or above about 210%; inactive = in between
MEKK2mut-MEK5 – signal of MEK5 binding to mutant human MEKK2, retest. shares compounds with MEKK3 PB1 HTS. bead flow cytometry, Alexa488-MEK5 binding to MEKK2 mutant. percent response, % at 10 µM. 5,900 tested, 2% active. AID 1893; in the data active = percent response mostly above about 71%, no sharp cut-off; inactive = mostly below about 38%;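 also: higher means compound restores mutant binding toward wildtype level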
MEKK3-MEK5 inh – confirmation of inhibitors of MEK5 binding to human MEKK3; shares compounds with MEKK3 PB1 HTS; bead flow cytometry, Alexa488-MEK5 binding to MEKK3; active compounds read low; binding response (% of control), % at 10 µM; 5,900 tested, 1.8% active; AID 1894;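 active = binding response below 72% of control, or above a set upper limit, though filed actives all read lower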;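 also: 100% = DMSO only wells and 0% = binding blocked by excess unlabeled MEK5; lower values mean stronger disruption of MEK5 binding to MEKK3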
The depositor's hits bear a star; i = inactive; . = no result given; ! = a repeat was not active; [ ] = another dose, or the depositor's remark. In the library only some 2.5% were active in any assay of this set; here they are far more common.

SMILES	T cell modulator	Rce1 inhib	UCH37 DUB inh	MEKK3 PB1 HTS	MEKK2 WT-MEK5	MEKK2 mut-MEK5	MEKK2wt confirm	MEKK2mut-MEK5	MEKK3-MEK5 inh
CCOc1ccc2nc(NC(=O)COC)sc2c1	374.7	i	2.9	112.0	113.0	2.0	.	.	.
CS(=O)(=O)NN1C(=O)c2ccccc2NC1c1cc2ccccc2nc1Cl (stereo not given)	240.2	i	-3.5	132.0*	108.0	0.0	83.0	-14.0	79.0
Fc1ccc(-c2nn(-c3ccccc3)cc2CNCc2ccccc2)cc1	273.1	i	0.4	98.0	160.0*	19.0	150.0	19.0	104.0
O=C(CCC(=O)Nc1ccc(F)cc1)NN=Cc1cccs1	.	.	6.6	.	.	.	.	.	.
S=c1[nH]nc(-c2ccc(Cl)cc2)n1-c1ccc2c(c1)OCCO2	195.5	i	1.0	197.0*	109.0	1.0	1.0*[inhibitor]	-29.0	2.0*
COc1cc(-c2nc3ccccn3c2N=Cc2cc(OC)c(OC)c(OC)c2)ccc1O	.	.	-175.5	.	.	.	.	.	.
O=C(COC(=O)Cc1ccccc1[N+](=O)[O-])NCc1ccc(Cl)cc1	332.7	i	1.3	143.0*	107.0	0.0	109.0	1.0	106.0
COc1cc(C=NN2CCN(c3ccccc3OC)CC2)ccc1O	.	.	3.6	.	.	.	.	.	.
Cn1c(=O)c2c(nc(NN=Cc3ccco3)n2C)n(C)c1=O	.	.	13.2	.	.	.	.	.	.
CC(C)NCC(O)c1ccc(NS(C)(=O)=O)cc1 (stereo not given)	260.5	i	4.1	122.0*!	119.0	6.0	101.0	-5.0	99.0
COc1ccc(N=C2S/C(=C\c3cccs3)C(=O)N2CC(C)C)cc1	208.2	i	0.6	82.0*[inhibitor]	90.0	-7.0	103.0	-1.0	107.0
Cc1ccc(/C=C2/Sc3ccc(C(=O)NCCN4CCOCC4)cc3NC2=O)cc1	67.1	i	-30.7	101.0	108.0	4.0	.	.	.
N#Cc1c(NC(=O)CSc2nc(N)cc(=O)[nH]2)sc2c1CCCC2	316.6	i	7.4	1.0*[inhibitor]	2.0*[inhibitor]	-13.0	95.0	1.0	101.0
Cc1ccc(S(=O)(=O)N2CCC(C(=O)NCCCN3CCCCCC3)CC2)cc1	196.6	.	3.6	102.0	160.0*	25.0	179.0	48.0	111.0
COc1ccc(Cl)cc1NC(=S)N1CCC(c2ccc(C)cc2)C1 (stereo not given)	106.7	i	3.8	106.0	103.0	4.0	.	.	.
COc1ccc(C(=O)SC2=NCCS2)cc1	393.8	i	5.9	-2.0*[inhibitor]	-11.0*[inhibitor]	-2.0	113.0	2.0	108.0
O=[N+]([O-])c1cc(Cc2ccccc2)cc(C=Nc2ccc(N3CCOCC3)cc2)c1O	310.8	i	0.8	146.0*	97.0	0.0	89.0	-5.0	96.0
CC(=NNC(=O)Cc1cccn1C)c1cccc2ccccc12	.	.	4.2	.	.	.	.	.	.
Nc1ccc(C(=O)OCC(=O)N2CCN(C(=O)c3ccco3)CC2)cc1[N+](=O)[O-]	152.2	i	-1.1	134.0*	105.0	0.0	105.0	8.0	107.0
CN1CCN(CCC(=O)Nc2ccc(C3CCCC3)cc2)CC1	558.6	i	3.2	92.0	142.0*	26.0	110.0	5.0	107.0
CCOC(=O)/C(=N/Nc1ccc(Cl)cc1)Sc1nnnn1-c1ccc(C)cc1	233.3	i	.	100.0	102.0	-1.0	.	.	.
COc1ccc(N=C2S/C(=C\c3ccc(C)s3)C(=O)N2CC(C)C)cc1	293.1	i	1.3	107.0	106.0	11.0	.	.	.
O=C(NN=Cc1ccc(Br)cc1)c1ccc(NC(=O)c2ccccc2)cc1	.	.	2.1	.	.	.	.	.	.
COc1ccccc1/C=N/NC(=O)C(=O)Nc1ccccc1OC(F)(F)C(F)F	262.8	i	.	134.0*	104.0	1.0	97.0	-8.0	98.0
CCN(CC)S(=O)(=O)c1cccc(C(=O)NN=C(C)c2cccs2)c1	.	.	-3.8	.	.	.	.	.	.

Screening data from PubChem BioAssay.
